{
  "source": "PubChem BioAssay AID651921",
  "about": "(Vanderbilt Specialized Chemistry Center, 2012)",
  "target": "Muscarinic acetylcholine receptor M1 (Rattus norvegicus) (UniProt P08482)",
  "sequence (P08482 whole entry, looked up)": "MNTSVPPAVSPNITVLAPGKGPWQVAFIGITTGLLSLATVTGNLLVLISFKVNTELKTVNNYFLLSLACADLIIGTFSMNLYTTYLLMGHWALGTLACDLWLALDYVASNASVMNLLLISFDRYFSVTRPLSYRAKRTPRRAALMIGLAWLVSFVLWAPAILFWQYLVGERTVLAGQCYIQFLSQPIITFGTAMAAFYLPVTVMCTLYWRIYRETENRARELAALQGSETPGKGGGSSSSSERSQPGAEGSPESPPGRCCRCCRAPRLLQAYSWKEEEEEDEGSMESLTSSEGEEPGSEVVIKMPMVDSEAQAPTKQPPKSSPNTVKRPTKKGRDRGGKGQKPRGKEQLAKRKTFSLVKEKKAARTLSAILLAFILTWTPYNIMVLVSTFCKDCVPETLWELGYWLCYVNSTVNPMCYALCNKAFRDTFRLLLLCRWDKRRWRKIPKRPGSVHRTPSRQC",
  "assay": "rat M1 receptor potentiation, selectivity assay for M5 PAM project, CHO cells (AID 651921)",
  "conditions": "CHO-K1 rat M1, calcium Fluo-4, ACh EC20; series mostly up to 30 µM",
  "how_it_was_run": "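Test system: CHO-K1 cell line; Reagent: acetylcholine, EC20; Timing: 1.5 min compound, 50 s agonist, 25 °C; Signal: calcium fluorescence; Evaluation: baseline-normalized signal as percent of maximal acetylcholine response.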",
  "note": "Active and inactive are the calls of the source. No rule for the calls is given here.",
  "data": [
    {"smiles": "O=C1C(=O)N(CCOc2ccccc2)c2ccc(OC(F)(F)F)cc21", "values": [
      {"measurement": "outcome", "result": "inactive"}
    ]}
  ]
}
